According to ChEMBL document CHEMBL5131524, “Design and Synthesis of Tranylcypromine-Derived LSD1 Inhibitors with Improved hERG and Microsomal Stability Profiles” (ACS Med Chem Lett, 2022):
pKi: −log10 of the molar value.

How the values were obtained:
[1] = Metabolic stability in human liver microsomes assessed as compound remaining and measured after 60 mins in presence of beta-NADPH by liquid chromatography tandem mass spectrometry analysis; type: ADME, Microsome; conditions: read-out: Stability
Outline: (§1)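 Percent of compound remaining after 60 min incubation with liver microsomes of each species (human, rat, mouse). Values are the mean of three independent experiments.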

[2] = Metabolic stability in rat liver microsomes assessed as compound remaining and measured after 60 mins in presence of beta-NADPH by liquid chromatography tandem mass spectrometry analysis; type: ADME, Microsome; conditions: read-out: Stability; outline: as §1
[3] = biological target: T1, Amine oxidase [flavin-containing] B (Homo sapiens, UniProt P27338); assay: Inhibition of MAO-B (unknown origin) using tyramine as substrate and measured after 10 mins by peroxidase-coupled reaction method
T1 sequence (P27338 whole entry): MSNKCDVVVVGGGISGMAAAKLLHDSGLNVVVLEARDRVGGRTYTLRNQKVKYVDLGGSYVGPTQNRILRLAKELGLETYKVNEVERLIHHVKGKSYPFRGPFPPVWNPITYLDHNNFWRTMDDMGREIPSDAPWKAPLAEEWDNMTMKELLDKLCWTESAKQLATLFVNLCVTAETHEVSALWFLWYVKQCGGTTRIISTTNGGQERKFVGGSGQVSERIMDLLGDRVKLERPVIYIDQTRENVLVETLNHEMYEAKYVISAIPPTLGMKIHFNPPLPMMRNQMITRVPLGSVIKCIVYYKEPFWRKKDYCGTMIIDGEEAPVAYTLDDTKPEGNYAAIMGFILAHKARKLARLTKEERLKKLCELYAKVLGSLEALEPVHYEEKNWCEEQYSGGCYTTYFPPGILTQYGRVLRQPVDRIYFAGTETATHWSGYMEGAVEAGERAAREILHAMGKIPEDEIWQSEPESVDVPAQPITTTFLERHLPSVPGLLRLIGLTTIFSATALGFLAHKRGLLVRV

[4] = biological target: T2, Amine oxidase [flavin-containing] A (Homo sapiens, UniProt P21397); assay: Inhibition of MAO-A (unknown origin) using tyramine as substrate and measured after 10 mins by peroxidase-coupled reaction method
T2 sequence (P21397 whole entry): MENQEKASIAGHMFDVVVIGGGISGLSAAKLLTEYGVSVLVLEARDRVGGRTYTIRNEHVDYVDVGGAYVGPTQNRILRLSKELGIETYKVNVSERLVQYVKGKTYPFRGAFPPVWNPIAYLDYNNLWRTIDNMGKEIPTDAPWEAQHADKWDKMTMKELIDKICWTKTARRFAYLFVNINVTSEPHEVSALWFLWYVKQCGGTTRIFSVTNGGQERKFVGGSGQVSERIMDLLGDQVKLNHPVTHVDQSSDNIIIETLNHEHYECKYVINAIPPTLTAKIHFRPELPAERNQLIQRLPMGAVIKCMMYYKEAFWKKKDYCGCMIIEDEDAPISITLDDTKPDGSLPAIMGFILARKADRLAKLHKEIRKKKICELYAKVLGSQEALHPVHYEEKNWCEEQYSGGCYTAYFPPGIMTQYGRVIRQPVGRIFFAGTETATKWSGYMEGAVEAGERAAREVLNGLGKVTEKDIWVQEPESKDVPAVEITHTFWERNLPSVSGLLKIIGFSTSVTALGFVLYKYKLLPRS

[5] = Metabolic stability in mouse liver microsomes assessed as compound remaining and measured after 60 mins in presence of beta-NADPH by liquid chromatography tandem mass spectrometry analysis; type: ADME, Microsome; conditions: read-out: Stability; outline: as §1
hERG (KCNH2) = hERG (KCNH2) (Homo sapiens, UniProt Q12809); assay: Inhibition of human ERG expressed in human HEK293 cells at 10 uM for 2 mins by whole-cell patch-clamp system; type: toxicity, cell-based; conditions: HEK293 cells expressing human ERG
Chain of hERG (KCNH2) (Q12809 whole entry): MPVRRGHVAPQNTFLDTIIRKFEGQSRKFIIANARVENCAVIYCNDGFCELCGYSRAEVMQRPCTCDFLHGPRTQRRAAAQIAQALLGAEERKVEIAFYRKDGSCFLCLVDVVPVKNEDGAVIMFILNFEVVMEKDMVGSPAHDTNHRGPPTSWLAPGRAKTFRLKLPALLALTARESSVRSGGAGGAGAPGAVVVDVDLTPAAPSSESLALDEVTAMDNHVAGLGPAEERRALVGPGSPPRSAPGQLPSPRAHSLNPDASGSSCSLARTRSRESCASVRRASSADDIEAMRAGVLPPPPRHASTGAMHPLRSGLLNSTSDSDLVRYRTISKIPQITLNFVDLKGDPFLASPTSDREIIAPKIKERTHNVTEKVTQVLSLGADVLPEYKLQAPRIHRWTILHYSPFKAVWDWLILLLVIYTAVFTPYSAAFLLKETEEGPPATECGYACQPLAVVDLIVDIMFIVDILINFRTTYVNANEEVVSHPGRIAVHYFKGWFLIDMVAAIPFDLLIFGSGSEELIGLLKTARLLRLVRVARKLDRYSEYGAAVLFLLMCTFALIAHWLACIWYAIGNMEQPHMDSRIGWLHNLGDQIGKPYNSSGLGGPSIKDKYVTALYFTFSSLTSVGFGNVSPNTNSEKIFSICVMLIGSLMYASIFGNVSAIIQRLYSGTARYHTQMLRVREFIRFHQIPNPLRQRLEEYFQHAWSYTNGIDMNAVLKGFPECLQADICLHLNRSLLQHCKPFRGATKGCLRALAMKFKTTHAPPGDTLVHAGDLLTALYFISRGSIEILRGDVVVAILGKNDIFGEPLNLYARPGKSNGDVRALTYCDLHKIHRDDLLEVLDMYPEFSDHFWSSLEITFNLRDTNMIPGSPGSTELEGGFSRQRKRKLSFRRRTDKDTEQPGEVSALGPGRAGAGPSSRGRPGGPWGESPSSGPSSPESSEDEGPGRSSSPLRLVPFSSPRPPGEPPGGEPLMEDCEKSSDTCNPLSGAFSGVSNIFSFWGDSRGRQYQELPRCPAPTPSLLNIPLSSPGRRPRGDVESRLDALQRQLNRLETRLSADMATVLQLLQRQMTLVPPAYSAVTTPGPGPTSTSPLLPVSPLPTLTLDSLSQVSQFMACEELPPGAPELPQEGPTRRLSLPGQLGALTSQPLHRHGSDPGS
Outline: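 hERG inhibition was measured by automated patch clamp in HEK293 cells expressing hERG. Values are the mean of three independent experiments.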

[6] = Tmax in ICR mouse serum at 10 mg/kg, ip; type: ADME, organism-based
Outline: (§2)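 Single intraperitoneal injection, 10 mg/5 mL per kilogram, to male ICR mice aged eight weeks (n = 3). Serum concentration–time profiles were measured, giving AUC0–∞ […], Cmax, Tmax and serum half-life.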

[7] = Half life in ICR mouse serum at 10 mg/kg, ip; type: ADME, organism-based; outline: as §2
[8] = AUC (0-infinity) in ICR mouse at 10 mg/kg, ip; type: ADME, organism-based; parameters: time infinity, dose 10 mg/kg, route ip; conditions: in vivo; outline: as §2
[9] = Cmax in ICR mouse serum at 10 mg/kg, ip; type: ADME, organism-based; parameters: dose 10 mg/kg, route ip; outline: as §2

remaining at 1 h [1] [%] | remaining at 1 h [2] [%] | remaining at 1 h [5] [%] | Structure (SMILES) | inhibition at 2 min, 10 µM (hERG (KCNH2)) [%] | also measured
45 | 55 | 73 | O=C(CN[C@@H]1C[C@H]1c1cc(F)cc(F)c1OCc1cccnc1F)N1CCC2(CCNC2)CC1 | – | pKi [3]: < 3.60; pKi [4]: < 3.60
– | – | – | COCCN1CCN(C(=O)CNC2CC2c2cc(F)cc(F)c2OCc2cnn(C)c2)CC1 (configuration not stated) | 14 | –
– | – | – | COCCN1CCN(C(=O)CNC2CC2c2cc(F)cc(F)c2OCc2ccccc2)CC1 (configuration not stated) | 50 | –
– | – | – | COCCN1CCN(C(=O)CNC2CC2c2cc(F)cc(F)c2OCCc2ccc(F)cc2)CC1 (configuration not stated) | > 100 | –
0 | 24 | 25 | O=C(CNC1CC1c1cc(F)cc(F)c1OCc1cccnc1F)N1CCC(N2CC3CCC(C2)N3)CC1 (configuration not stated) | 23 | –
– | – | – | COCCN1CCN(C(=O)CNC2CC2c2cc(F)cc(F)c2OCc2cc[nH]n2)CC1 (configuration not stated) | 8 | –
41 | 20 | 42 | O=C(CNC1CC1c1cc(F)cc(F)c1OCc1cccnc1F)N1CCC2(CCCN2)CC1 (configuration not stated) | 62 | –
– | – | – | COCCN1CCN(C(=O)CNC2CC2c2cc(F)cc(F)c2OCc2cccnc2F)CC1 (configuration not stated) | 21 | –
44 | 56 | 73 | O=C(CNC1CC1c1cc(F)cc(F)c1OCc1cccnc1F)N1CCC2(CCNC2)CC1 (configuration not stated) | 10 | –
0 | 0 | 0 | O=C(CNC1CC1c1cc(F)cc(F)c1OCc1cccnc1F)N1CCC(N2CC3CCC(C2)O3)CC1 (configuration not stated) | 32 | –
– | – | – | COCCN1CCN(C(=O)CNC2CC2c2cc(F)cc(F)c2OCc2ccnc(F)c2)CC1 (configuration not stated) | 46 | –
– | – | – | COCCN1CCN(C(=O)CNC2CC2c2cc(F)cc(F)c2OCCc2ccccc2)CC1 (configuration not stated) | 76 | –
38 | 62 | 62 | O=C(CN[C@H]1C[C@@H]1c1cc(F)cc(F)c1OCc1cccnc1F)N1CCC2(CCNC2)CC1 | – | Tmax [6]: 30 min; pKi [3]: < 3.60; half-life [7]: 234 min; AUC(0-inf) [8]: 5.09 µM·h; Cmax [9]: 3030 nM; pKi [4]: < 3.60
– | – | – | CN1CCN(C(=O)CNC2CC2c2cc(F)cc(F)c2OCc2ccccc2)CC1 (racemic) | 51 | Tmax [6]: 15 min; half-life [7]: 57 min; AUC(0-inf) [8]: 0.98 µM·h; Cmax [9]: 960 nM
